Test [1] is described as follows: HUVEC growth inhibition – cell-based, human, primary screen (AID 575;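 active means viability at or below 30% in both replicate assays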;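 further: 100% = median of untreated cell wells with 0.1% DMSO on each plate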). The following applies: HUVEC proliferation, CellTiter-Glo luminescence, 72 h; at 10 µM; stronger effect = lower value. The method, boiled down:
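System: primary human umbilical vein endothelial cells; Quantity: 1250 endothelial cells in each well; Buffer or medium: supplemented EBM, 2% fetal bovine serum; Doses: one dose, 10 µM final, 0.1% DMSO; Incubation: 72 h compound incubation; Technique: ATP-based CellTiter-Glo luminescent read; Evaluation: percent of median DMSO-control luminescence; Controls: vehicle and MePR control wells.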
On the technique in general: In ATP-based viability assays light output follows the ATP content of the culture.

A short description of test [2]: H69AR cell proliferation blockers – human, duplicate replicates, primary screen (AID 580;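 active means viability at or under a set limit in both replicates, limit being median viability minus 3 SD, cut at about 48% in these data, passing the limit was not always enough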;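 further: 100% = mean luminescence of untreated wells and 0% = no signal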). To be noted: H69AR lung tumor cells viability, ATP luminescence, 72 h; at 10 µM; stronger effect = lower value.
Test [3] in a line: MRP1 drug-resistance reversers in H69AR cells – cell-based, doxorubicin co-treatment, pilot screen (AID 601;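 active means viability loss from added drug above about 55%, and viability with drug at most 40%, in both replicates, limit read from the data, passing the limit was not always enough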). The following applies: CellTiter-Glo, 72 h, at 10 µM; for differential viability (reversal): stronger effect = higher value.
Test [4] can be described thus: yeast transport mutant growth inhibition pilot in 384-well plates, post-Golgi transport modulator project (AID 636; in the data active means inhibition above about 31%). The following applies: absorbance 615 nm, about 18 h, stronger effect = higher value.
A short description of test [5]: growth suppression of yeast trafficking mutant, preliminary HTS, modulators of trafficking downstream of Golgi apparatus project, 1536-format plate, OD 615 nm (AID 637). To be noted: yeast transport mutant growth, absorbance 615 nm, 18 h; stronger effect = higher value.
The mark [6] stands for this setting: H69AR cells + 2 uM doxorubicin, measured here: viability with 2 uM doxorubicin, stronger effect = lower value.
The mark [7] stands for this setting: H69AR cells, compound alone cytotoxicity.

The structures appear in SMILES notation. Activity calls are given as the source filed them. Unless noted, no stated cut-off is given here; in the data, active means inhibition above about 30%; inactive means the rest.

On to `c1ccc(Cn2nnnc2C(c2ccccn2)N2CCOCC2)cc1` (stereo not drawn), for which the viability (commonly a read-out of living cells in per cent, often relative to untreated cells) in test [1] is 107% (inactive); in test [2] it was 94.3% (inactive); in test [3] (setting [6]), 96.5%; in test [3] (setting [7]) it was 94.3%. For the same molecule, the differential viability (reversal) in test [3] (H69AR cells + 2 uM doxorubicin) is -2.14% (inactive). Moreover, the results for the inhibition in test [4] and in test [5] were -3.25% (inactive) and -6.51% (inactive), respectively.

Take `Cc1onc(-c2ccccc2)c1C(=O)N1CCCSC1=Nc1ccccc1`: the viability in test [1] was 76.9% (inactive); in test [2], 92.5% (inactive); in test [3] (setting [6]), 86.6%; in test [3] (setting [7]), 92.5%. Also, the differential viability (reversal) in test [3] (H69AR cells + 2 uM doxorubicin) is 5.92% (inactive). Also, the inhibition (commonly the relative decrease from the control value, in per cent) was -4.55% (inactive) in test [4] and 0.63% (inactive) in test [5].

Take `COc1cc(C2C3=C(CC(C)(C)CC3=O)Nc3c2c(=O)[nH]c(=O)n3Cc2ccccc2)ccc1O` (stereo not drawn): the viability in test [1] was 83.3% (inactive); in test [2], 93.7% (inactive); in test [3] (setting [6]) it was 89.5%; in test [3] (setting [7]), 93.7%. The differential viability (reversal) in test [3] (H69AR cells + 2 uM doxorubicin) was 4.23% (inactive). The inhibition is 0.26% (inactive) in test [4] and 3.33% (inactive) in test [5].

Regarding `O=C(c1ccco1)N1CCN(CC(=O)N(C2CCCCC2)C2CCS(=O)(=O)C2)CC1` (stereo not drawn), the viability in test [1] was 94% (inactive); in test [2], 93.5% (inactive); in test [3] (setting [6]), 97.6%; in test [3] (setting [7]) it was 93.5%. The differential viability (reversal) in test [3] (H69AR cells + 2 uM doxorubicin) is -4.1% (inactive). The inhibition in test [4] was -4.81% (inactive); in test [5] it was -3.17% (inactive).

With `CCc1ccc2[nH]c(=O)c(C(c3nnnn3CC3CCCO3)N3CCCc4ccccc43)cc2c1` (stereo not drawn), the viability is 88.5% (inactive) in test [1], 91.8% (inactive) in test [2], 98.2% in test [3] (setting [6]) and 91.8% in test [3] (setting [7]). Moreover, in test [3] (H69AR cells + 2 uM doxorubicin), the differential viability (reversal) was -6.4% (inactive). In addition, the inhibition is -7.2% (inactive) in test [4] and -1.9% (inactive) in test [5].

On to `COC(=O)Cn1c(=O)c2c(nc(Br)n2CC(=O)OC)n(C)c1=O`, for which the viability in test [1] is 91.6% (inactive); in test [2] it was 86.5% (inactive); in test [3] (setting [6]), 79.7%; in test [3] (setting [7]), 86.5%. In addition, the differential viability (reversal) in test [3] (H69AR cells + 2 uM doxorubicin) was 6.83% (inactive). The figures for the inhibition in test [4] and in test [5] were -4.53% (inactive) and -0.79% (inactive), respectively.

In the case of `CC1(C)C2CCC1(CS(=O)(=O)NCc1ccc(C(=O)O)cc1)C(=O)C2` (stereo not drawn), the viability is 103% (inactive) in test [1], 108% (inactive) in test [2], 84.2% in test [3] (setting [6]) and 108% in test [3] (setting [7]). For the same molecule, the differential viability (reversal) in test [3] (H69AR cells + 2 uM doxorubicin) was 23.7% (inactive). For the same molecule, the inhibition was -0.39% (inactive) in test [4] and 3.33% (inactive) in test [5].

Regarding `CC1CC(=O)c2cnc(NCC3CCCO3)nc2C1` (stereo not drawn), the viability in test [1] is 103% (inactive); in test [2] it was 87.3% (inactive); in test [3] (setting [6]) it was 83%; in test [3] (setting [7]) it was 87.3%. For the same molecule, the differential viability (reversal) in test [3] (H69AR cells + 2 uM doxorubicin) was 4.31% (inactive). For the same molecule, the inhibition in test [4] was -6.8% (inactive); in test [5], 6.03% (inactive).

With `CCCC(=O)Nc1ccc(NC(=O)c2cccs2)cn1`, the viability is 95.9% (inactive) in test [1], 87.8% (inactive) in test [2], 82.3% in test [3] (setting [6]) and 87.8% in test [3] (setting [7]). The differential viability (reversal) in test [3] (H69AR cells + 2 uM doxorubicin) is 5.45% (inactive). The inhibition in test [4] is -2.99% (inactive); in test [5] it was -2.86% (inactive).

Turning to `CC1(C)CC(=O)C2=C(C1)Nc1nc(SCCN3CCOCC3)[nH]c(=O)c1C2c1cccs1` (stereo not drawn), the viability in test [1] is 99.6% (inactive); in test [2], 89.9% (inactive); in test [3] (setting [6]), 87.8%; in test [3] (setting [7]), 89.9%. The differential viability (reversal) in test [3] (H69AR cells + 2 uM doxorubicin) is 2.1% (inactive). The inhibition in test [4] was 1.69% (inactive); in test [5] it was 24% (inactive).

`COc1cccc(Nc2c(F)c(F)c(F)c(F)c2C(=O)O)c1`: the viability in test [1] was 92.2% (inactive); in test [2], 99.7% (inactive); in test [3] (setting [6]), 90.5%; in test [3] (setting [7]) it was 99.7%. In addition, the differential viability (reversal) in test [3] (H69AR cells + 2 uM doxorubicin) was 9.22% (inactive). Further, the inhibition in test [4] is -5.84% (inactive); in test [5], -1.27% (inactive).

For the molecule `O=C(CSc1nc(-c2ccc(F)cc2)cs1)N1CCOCC1`, the viability is 122% (inactive) in test [1], 94.4% (inactive) in test [2], 75.2% in test [3] (setting [6]) and 94.4% in test [3] (setting [7]). Also, the differential viability (reversal) in test [3] (H69AR cells + 2 uM doxorubicin) is 19.2% (inactive). The inhibition in test [4] was -0.92% (inactive); in test [5], 6.67% (inactive).

Take `CCOC(=O)C1CCCN(S(=O)(=O)c2cccs2)C1` (stereo not drawn): the viability in test [1] is 110% (inactive); in test [2], 109% (inactive); in test [3] (setting [6]), 96.7%; in test [3] (setting [7]) it was 109%. Also, in test [3] (H69AR cells + 2 uM doxorubicin), the differential viability (reversal) was 12.7% (inactive). For the same molecule, the inhibition in test [4] is 0.66% (inactive); in test [5], -6.03% (inactive).

Consider `CC1(C)NC(=O)N(CCOc2cccc(Cl)c2Cl)C1=O`, for which the viability in test [1] is 98.7% (inactive); in test [2], 102% (inactive); in test [3] (setting [6]) it was 87.5%; in test [3] (setting [7]), 102%. Further, in test [3] (H69AR cells + 2 uM doxorubicin), the differential viability (reversal) was 14.6% (inactive). Further, the inhibition was -5.2% (inactive) in test [4] and 10.2% (inactive) in test [5].

As for `COC(=O)c1[nH]c(C)c(/C(O)=C2\C(=O)C(=O)N(CCCN3CCOCC3)C2c2ccccn2)c1C` (stereo not drawn), the viability in test [1] was 109% (inactive); in test [2], 104% (inactive); in test [3] (setting [6]), 96.1%; in test [3] (setting [7]), 104%. Further, the differential viability (reversal) in test [3] (H69AR cells + 2 uM doxorubicin) is 7.94% (inactive). Besides, the figures for the inhibition in test [4] and in test [5] were -0.53% (inactive) and -4.6% (inactive), respectively.

For `CCOC(=O)N1CCN(C(=O)C(NS(=O)(=O)c2cccc3nsnc23)c2ccccc2)CC1` (stereo not drawn), the viability was 100% (inactive) in test [1], 94.2% (inactive) in test [2], 101% in test [3] (setting [6]) and 94.2% in test [3] (setting [7]). Also, the differential viability (reversal) in test [3] (H69AR cells + 2 uM doxorubicin) is -6.95% (inactive). Also, the inhibition in test [4] is -3.38% (inactive); in test [5] it was -0.63% (inactive).

For the molecule `Fc1c(F)c(F)c(CSc2nc3ccccc3[nH]2)c(F)c1F`, the viability is 105% (inactive) in test [1], 95.8% (inactive) in test [2], 84% in test [3] (setting [6]) and 95.8% in test [3] (setting [7]). Also, the differential viability (reversal) in test [3] (H69AR cells + 2 uM doxorubicin) was 11.8% (inactive). Further, the values for the inhibition in test [4] and in test [5] were 0.65% (inactive) and 3.02% (inactive), respectively.

As to `O=C(Sc1nnnn1C1CCCCC1)c1cccs1`, the viability in test [1] was 102% (inactive); in test [2] it was 98.7% (inactive); in test [3] (setting [6]), 92.5%; in test [3] (setting [7]) it was 98.7%. In test [3] (H69AR cells + 2 uM doxorubicin), the differential viability (reversal) was 6.21% (inactive). Also, the inhibition in test [4] is -6.53% (inactive); in test [5], 3.81% (inactive).

As to `C=CCSc1n[nH]c(-c2ccc(OC)cc2)n1`, the viability is 108% (inactive) in test [1], 90.3% (inactive) in test [2], 87.9% in test [3] (setting [6]) and 90.3% in test [3] (setting [7]). The differential viability (reversal) in test [3] (H69AR cells + 2 uM doxorubicin) is 2.41% (inactive). In addition, the inhibition in test [4] was -4.53% (inactive); in test [5], -2.06% (inactive).

Values taken from PubChem BioAssay.
